Data on 167 variants can be found in the RNAGym collection of RNA variant scans (doi:10.1126/science.aae0568).

Variants at the floor of the assay were thinned out.

To fix the notation:
B1: tRNA (parent)
chain: GUUCCGUUGGCGUAAUGGUAACGCGUCUCCCUCCUAAGGAGAAGACUGCGGGUUCGAGUCCCGUACGGAACG

Variants of B1 are the subject of the data set. Kind of data set: yeast fitness relative to wild type (ratio to wild type); higher = fitter; tRNA-Arg(CCU), competitive growth, 37 C, YPD. In outline: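 Genotype frequency changes were the basis for Darwinian fitness relative to wild type. The frequencies came from 100-nucleotide paired-end sequencing of gene amplicons from the start population and each end population of pooled yeast strains with tRNA-Arg(CCU) gene variants at the native locus. Competition ran in YPD at 37°C for 24 hours in six replicates, genotypes needed ≥ 100 starting reads, and estimates < 0.5 were set to 0.5.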
In the case of C5G U19A C24G C34A C55U, the yeast fitness worked out at 0.601.

As for U3G G18A G41A A45U, the yeast fitness was not above 0.5.

Take G18A C22G C24G G50A A69C: the yeast fitness was not above 0.5.

For the variant C11A U19C C31U U53A, the yeast fitness was not above 0.5.

U7A U8G C30G: the yeast fitness is not above 0.5.

For A14C U19C C34U, the yeast fitness was not above 0.5.

With U7C C33G A36G C49A G68C, the yeast fitness is not above 0.5.

Consider U19A G44C, for which the yeast fitness came to 0.971.

On to C5U G12C A43G G56A, for which the yeast fitness was not above 0.5.

For the variant C11A C61U, the yeast fitness worked out at 0.621.

Turning to C5U G10A A21G, the yeast fitness came out at 0.59.

In the case of A21G C22G U35G A36C, the yeast fitness amounted to 0.746.

For the variant C34A A36G A65C G68C, the yeast fitness was not above 0.5.

Take G41U A69U: the yeast fitness was 0.845.

Turning to U19A C34G G52A, the yeast fitness is not above 0.5.

C4G U19C A43G A45C C46U: the yeast fitness is not above 0.5.

As for C31U C46G A69U, the yeast fitness came to 0.731.

Consider C31U U53C C62G, for which the yeast fitness was 0.625.

On to U8C G25C G38A G58A C60U, for which the yeast fitness was not above 0.5.

Regarding A57C C61A G67A, the yeast fitness came out at 0.56.

As to A20C C29U C34A C46A G50A A57U G58A C66U, the yeast fitness is not above 0.5.

With C29U U59A, the yeast fitness was 0.701.

Regarding U3A A14C A20C U28A C29G U32C G39A A57C, the yeast fitness is not above 0.5.

As to C34G C55A, the yeast fitness is not above 0.5.

On to U2C C29U G38C A43U U53G G63C, for which the yeast fitness is not above 0.5.

As for C4G C5G C11U G56A C61A, the yeast fitness was not above 0.5.

For G10C G23C C33G C46A C66A, the yeast fitness was not above 0.5.

With G17C C27U A36G, the yeast fitness turned out to be 0.714.

U13A U35G: the yeast fitness amounted to 0.688.

Turning to A20G C29U, the yeast fitness was determined as 0.88.

For the variant A20C U26G A43U, the yeast fitness is not above 0.5.

With C11G A70U, the yeast fitness worked out at 0.655.

On to U8C C31U C49U U54C, for which the yeast fitness is not above 0.5.

For the variant G23A C30A C55U, the yeast fitness is not above 0.5.

Regarding C33A G44A U64G, the yeast fitness was not above 0.5.

Take C22U U32G C34U A40G A70U: the yeast fitness was 0.563.

As to G18C G23C U53A A69C, the yeast fitness is not above 0.5.

As for C4A G56C C66U, the yeast fitness is not above 0.5.

On to G17C C60G, for which the yeast fitness was not above 0.5.

Regarding A37G U53A, the yeast fitness was not above 0.5.

For A14G G18A U26A A70C, the yeast fitness was not above 0.5.

For the variant C46U A69G, the yeast fitness was 0.894.

On to G18A C46U U59C C60A G68A, for which the yeast fitness is not above 0.5.

Turning to A21U U26A U54A G63C A65C, the yeast fitness was 0.554.

Turning to C29A C46A A70G, the yeast fitness was not above 0.5.

Regarding U26G A45U G50A C55A, the yeast fitness was not above 0.5.

Take U53A: the yeast fitness turned out to be 0.653.

As to C5A G39A U59A, the yeast fitness was not above 0.5.

For U8C G50A C66A, the yeast fitness was not above 0.5.

As for U3C C29G G56A C62G C66G, the yeast fitness is not above 0.5.

Take C5G A14G G44C C62U C66U A69C: the yeast fitness was not above 0.5.

Regarding U3G U8A U26G G38C A40C U53C, the yeast fitness amounted to 0.566.

For A15C C22G A43C G50A, the yeast fitness turned out to be 0.556.

On to U3A C30G C31U C61U, for which the yeast fitness was not above 0.5.

As to U2A C60U A65U, the yeast fitness is not above 0.5.

As for C5U C31U G39A A57C, the yeast fitness turned out to be 0.574.

In the case of C24G A37C G58A G68A, the yeast fitness is not above 0.5.

As to C24U C27U G50C, the yeast fitness is not above 0.5.

In the case of C5A G52A G63A, the yeast fitness was not above 0.5.

Regarding C4G U8C C24G A42C G67A, the yeast fitness turned out to be 0.558.

As to G9C U13C C30A C46A G48C A70C, the yeast fitness came out at 0.548.

For the variant U26A G44C C62A, the yeast fitness amounted to 0.598.

Regarding G6C A45U G50A, the yeast fitness came to 0.658.

In the case of U26C G50C, the yeast fitness was found to be 0.732.

C5G U35C A69C: the yeast fitness is 0.551.

Turning to U2G C4A U16C C61G G68C, the yeast fitness is not above 0.5.

With G17C G25A C49A, the yeast fitness is not above 0.5.

In the case of C27A C60G, the yeast fitness was found to be 0.657.

On to A40G C49U A65C, for which the yeast fitness was determined as 0.941.

G23C A42U A43G: the yeast fitness was not above 0.5.

Regarding U13A A45G G50C C60A A69C, the yeast fitness is 0.821.

With A15U C24A C29G, the yeast fitness was not above 0.5.

On to U8C A36G A70C, for which the yeast fitness is 0.644.

Turning to G23C C62G C66A, the yeast fitness was not above 0.5.

As for C24G U53A C55G, the yeast fitness was not above 0.5.

As to C27A U53A G58C A70C, the yeast fitness was determined as 0.57.

G50C A70U: the yeast fitness was 0.875.

With A36G A45C A69U, the yeast fitness is 0.806.

Turning to C24A C31A A65C, the yeast fitness was not above 0.5.

For the variant G41C C55G C66G, the yeast fitness was not above 0.5.

In the case of C11A A20C C24U C55G, the yeast fitness was 0.617.

With C5A G17C C27U A57C, the yeast fitness is not above 0.5.

C27G G56A A70U: the yeast fitness amounted to 0.531.

Turning to C4U A69U, the yeast fitness is 1.02.

In the case of C4U G10C U35C G41A C49U, the yeast fitness was not above 0.5.

C4A A14U A20C U28G: the yeast fitness is 0.588.

Turning to U26C A57C, the yeast fitness turned out to be 0.611.

Turning to G9A G48A A70U, the yeast fitness was found to be 1.25.

Turning to C24G C30G, the yeast fitness came out at 0.53.

For the variant C5U C29U, the yeast fitness stood at 0.867.

As for U28G A36C G38C C49U, the yeast fitness is not above 0.5.

For the variant A15C C31G A40U G51A, the yeast fitness is not above 0.5.

In the case of A21G A42C G67A, the yeast fitness amounted to 0.662.

Take U16A A21G C34U G67C: the yeast fitness is not above 0.5.

U8C G9A A40C A45G A57G: the yeast fitness is not above 0.5.

A15U G18A A57U: the yeast fitness is not above 0.5.

As to G9A C27U C46G, the yeast fitness came to 0.708.

U19C G56C A57G G68U: the yeast fitness was not above 0.5.

As to C11U U19G G51C C61G, the yeast fitness is not above 0.5.

Take C5G G12A A36U A42U U59C A65C: the yeast fitness is not above 0.5.

For the variant C46A G56U A57G, the yeast fitness was determined as 0.665.

As to G6A U47C A57C, the yeast fitness was not above 0.5.

As to C24G U47A, the yeast fitness was 0.57.

Consider A20C C24U C66U, for which the yeast fitness is not above 0.5.

In the case of A20G G51A, the yeast fitness turned out to be 0.859.

On to C4A U7A U59A, for which the yeast fitness is not above 0.5.

In the case of C34A G41A, the yeast fitness was 0.782.

On to C24A A36G A43G A57G, for which the yeast fitness is not above 0.5.

On to C22A U47A A65U, for which the yeast fitness was not above 0.5.

With G6C C24U U47C A57U, the yeast fitness is not above 0.5.

G10A U13G A36G: the yeast fitness came to 0.52.

For G38A G41C A69U, the yeast fitness is 0.822.

As for U3C A37C G38A G52A G63A, the yeast fitness was not above 0.5.

Consider U8A C29U, for which the yeast fitness worked out at 0.692.

As for G44C G51A G58C U59A, the yeast fitness is not above 0.5.

Regarding C62U G68C, the yeast fitness came to 0.812.

Consider G12C G17A U28A C49A, for which the yeast fitness was not above 0.5.

With C5U G10A A20G A36U A43C, the yeast fitness was not above 0.5.

As to C22U C49A, the yeast fitness was determined as 0.682.

Regarding U16C C33A A40C, the yeast fitness was not above 0.5.

For U7A G9C C30U C34G A37G G68C, the yeast fitness is not above 0.5.

Turning to C4U C31U G67C, the yeast fitness was found to be 0.598.

With U2A C29G C30G C49A G56C C61U, the yeast fitness amounted to 0.749.

On to U8A G23C, for which the yeast fitness was not above 0.5.

Consider C11A G18A C31U A69C, for which the yeast fitness is 0.605.

With U19G G58A C66U, the yeast fitness is 0.857.

Consider U2A C4U U28A C30U C60G C66G, for which the yeast fitness was not above 0.5.

For the variant C11G G17C C34A A43C G56C C61A A65C, the yeast fitness was not above 0.5.

For C27U C31U A40U A45U C49G G63A, the yeast fitness was found to be 0.589.

With C5G U13C A21C G68A, the yeast fitness is not above 0.5.

Take C4G C33G G67A: the yeast fitness was not above 0.5.

U16A C24U C55U: the yeast fitness came to 0.913.

For C27G A42C G50C G56A C66G, the yeast fitness is not above 0.5.

On to U13C C22U C27U A37C, for which the yeast fitness was 0.563.

For U3C C30A A40U, the yeast fitness was 0.634.

In the case of U3A A14U C46U U53A, the yeast fitness was not above 0.5.

Turning to C11U A21C C22G, the yeast fitness came to 0.657.

As for G10C U28G C33G C49U A69U, the yeast fitness was not above 0.5.

With U8C A14C A43G, the yeast fitness was not above 0.5.

Take C5A G18C G50C C60G A70G: the yeast fitness is not above 0.5.

For C5A G51A C61G, the yeast fitness was not above 0.5.

As to G10A A69U, the yeast fitness turned out to be 0.732.

On to C4A A15U C61A, for which the yeast fitness was 0.78.

On to U13A G18C C27U U54C A57U, for which the yeast fitness is 0.561.

Consider A37U G56C A57U, for which the yeast fitness is not above 0.5.

Take U19A C24U G38A U54C A69C: the yeast fitness was not above 0.5.

On to U16C G25C U47A A65G, for which the yeast fitness was not above 0.5.

For the variant U8C G23A C30G C61A G67A, the yeast fitness is not above 0.5.

With G39C G50A, the yeast fitness is 0.752.

U2C U13C C22G C24U C61A: the yeast fitness was not above 0.5.

As to G17C G48C A65G, the yeast fitness stood at 0.562.

With U8A A37C, the yeast fitness amounted to 0.679.

For the variant A20C C22U C29G G41C C49G U53A C66U, the yeast fitness is not above 0.5.

As for G25C U35C, the yeast fitness stood at 0.862.

For G23A C30A G51A, the yeast fitness came to 0.562.

Turning to U26C C33U C55U C60U, the yeast fitness is not above 0.5.

For the variant G10A U47C, the yeast fitness is 0.589.

Turning to C5U U13C U26A, the yeast fitness turned out to be 0.722.

For the variant U64C A65G, the yeast fitness came to 0.86.

With U3A C5A G12C G25A C30U, the yeast fitness is not above 0.5.

Regarding G23C C27U C30U, the yeast fitness turned out to be 0.53.

Consider C22U C31A C60G, for which the yeast fitness is not above 0.5.

Consider C11U C22U G58A C66U, for which the yeast fitness was 0.532.

In the case of C11U C24U U53A C66U, the yeast fitness is not above 0.5.

Consider C11A C27G G67C, for which the yeast fitness is not above 0.5.

For the variant A42C G67C A70U, the yeast fitness was 0.505.

As for C11U C27U A45C A57C, the yeast fitness was not above 0.5.
